Measurements as given in ChEMBL document CHEMBL3853279, “Tadehaginosides A-J, Phenylpropanoid Glucosides from Tadehagi triquetrum, Enhance Glucose Uptake via the Upregulation of PPARγ and GLUT-4 in C2C12 Myotubes” (J Nat Prod, 2016).
Calls of active or inactive are those of the source. The calls are words filed in the database; no cut-off is given here.

Legend:
[1] = biological target: T1, Peroxisome proliferator-activated receptor gamma (Mus musculus) (UniProt P37238); test: Transactivation of PPARgamma in mouse C2C12 cells assessed as increase in GLUT-4 mediated 2-NBDG uptake at 10 uM after 6 hrs by fluorescence assay; format: cell-based
T1 sequence (whole entry): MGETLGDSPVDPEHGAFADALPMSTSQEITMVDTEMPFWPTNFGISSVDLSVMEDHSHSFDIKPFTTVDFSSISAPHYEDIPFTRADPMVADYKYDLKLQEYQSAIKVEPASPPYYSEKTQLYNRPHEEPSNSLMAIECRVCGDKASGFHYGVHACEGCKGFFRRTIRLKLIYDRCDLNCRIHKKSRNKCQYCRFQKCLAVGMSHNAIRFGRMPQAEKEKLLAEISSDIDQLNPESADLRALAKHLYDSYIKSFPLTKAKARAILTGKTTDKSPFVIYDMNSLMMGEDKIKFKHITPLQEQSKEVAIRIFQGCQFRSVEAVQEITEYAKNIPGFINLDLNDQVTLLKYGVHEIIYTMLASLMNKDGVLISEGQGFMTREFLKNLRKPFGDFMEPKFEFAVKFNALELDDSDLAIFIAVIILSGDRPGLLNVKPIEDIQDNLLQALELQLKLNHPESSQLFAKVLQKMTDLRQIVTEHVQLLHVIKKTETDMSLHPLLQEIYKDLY
Procedure, shortened: (§1)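 Uptake was run in C2C12 myotubes (4 days in DMEM/1% FBS) kept in serum-free DMEM. 2-NBDG 10 μM and compound (DMSO solution) were added together for the stated time. Medium was then discarded, and cells were washed twice with PBS and scraped in ice-cold PBS. Cell-associated 2-NBDG was read by fluorescence at Ex/Em 475/550 nm, under basal or insulin-stimulated conditions.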

[2] = biological target: T1, Peroxisome proliferator-activated receptor gamma (Mus musculus); test: Transactivation of PPARgamma in mouse C2C12 cells assessed as increase in GLUT-4 mediated 2-NBDG uptake at 10 uM after 2 to 8 hrs by fluorescence assay; format: cell-based; procedure, shortened: as §1
[3] = biological target: T1, Peroxisome proliferator-activated receptor gamma (Mus musculus); test: Transactivation of PPARgamma in mouse C2C12 cells at 1 to 10 uM after 24 hrs by DR-1 luciferase reporter gene assay; format: cell-based
Procedure, shortened: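 C2C12 myotubes were transiently co-transfected with a DR-1 luciferase reporter and a PPARγ expression vector. Six hours after transfection, the medium was replaced with fresh medium containing the agonist. Luciferase activity was measured 24 h later by kit assay.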

[4] = biological target: T1, Peroxisome proliferator-activated receptor gamma (Mus musculus); test: Transactivation of PPARgamma in mouse C2C12 cells assessed as increase in GLUT-4 mediated 2-NBDG uptake at 4 hrs by fluorescence assay; format: cell-based; procedure, shortened: as §1
[5] = biological target: T1, Peroxisome proliferator-activated receptor gamma (Mus musculus); test: Transactivation of PPARgamma in mouse C2C12 cells assessed as increase in GLUT-4 levels in at 1 to 10 uM after 6 hrs by ELISA; format: cell-based
Procedure, shortened: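 Myotubes were differentiated from C2C12 myoblasts over 4 days in DMEM plus 1% FBS, then treated 6 h in serum-free DMEM at 1 and 10 μM, with rosiglitazone 10 μM as reference. Cells were PBS-washed and lysed, and lysates were spun 20 min at 13000g, 4 °C. GLUT-4 in the supernatant was quantified by mouse GLUT-4 ELISA.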

[6] = biological target: T1, Peroxisome proliferator-activated receptor gamma (Mus musculus); test: Transactivation of PPARgamma in mouse C2C12 cells assessed as increase in GLUT-4 mediated insulin-induced 2-NBDG uptake at 4 hrs by fluorescence assay; format: cell-based; procedure, shortened: as §1
Mus musculus = species: Mus musculus; test: Cytotoxicity against mouse C2C12 cells assessed as cell viability at 1 to 20 uM after 4 hrs by MTT assay; format: toxicity, cell-based; conditions: c2c12, 4 h
Procedure, shortened: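 C2C12 myoblasts differentiated to myotubes in DMEM with 1% FBS, changed daily for 4 days, then seeded in 96-well plates. Cells were exposed to test compound for 4 h, with digitonin 100 μg/mL as positive control. MTT reagent was added, then DMSO, and absorbance was read at 565 nm as viability.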

[7] = biological target: T1, Peroxisome proliferator-activated receptor gamma (Mus musculus); test: Transactivation of PPARgamma in mouse C2C12 cells assessed as increase in GLUT-4 mediated 2-NBDG uptake at 5 to 20 uM at 4 hrs by fluorescence assay; format: cell-based; procedure, shortened: as §1

SMILES | Activity [1] | further results
O=C(/C=C/c1ccc(O)cc1)O[C@H]1[C@H](O)[C@@H](O)[C@H](Oc2cc(O)cc(O)c2)O[C@@H]1CO | Active | –
O=C(OC[C@H]1O[C@@H](Oc2cc(O)cc(O)c2)[C@H](O)[C@@H](O)[C@@H]1O)[C@H]1[C@H](C(=O)OC[C@H]2O[C@@H](Oc3cc(O)cc(O)c3)[C@H](O)[C@@H](O)[C@@H]2O)[C@H](c2ccc(O)cc2)[C@H]1c1ccc(O)cc1 | Active | –
O=C(OC[C@H]1O[C@@H](Oc2cc(O)cc(O)c2)[C@H](O)[C@@H](O)[C@@H]1O)[C@H]1[C@H](c2ccc(O)cc2)[C@H](C(=O)OC[C@H]2O[C@@H](Oc3cc(O)cc(O)c3)[C@H](O)[C@@H](O)[C@@H]2O)[C@H]1c1ccc(O)cc1 | Active | Activity [2]: Active; Activity [3]: Active; Activity [4]: Dose-dependent effect; Activity [5]: Active; Activity [6]: Dose-dependent effect; Activity (Mus musculus): Non-Toxic; Activity [7]: Active
CC(=O)c1c(O)cc(O)cc1O[C@@H]1O[C@H](COC(=O)/C=C/c2ccc(O)cc2)[C@@H](O)[C@H](O)[C@H]1O | Active | –
CC(=O)c1c(O)cc(O)cc1O[C@@H]1O[C@H](COC(=O)/C=C\c2ccc(O)cc2)[C@@H](O)[C@H](O)[C@H]1O | Active | –
O=C(/C=C/c1ccc(O)cc1)OC[C@H]1O[C@@H](Oc2cc(O)cc(O)c2)[C@H](O)[C@@H](O)[C@@H]1O | Active | –

The next lines start with results.

Activity [1] | SMILES | further results
Active | O=C(/C=C/c1ccc(O)cc1)O[C@@H]1[C@@H](O)[C@H](Oc2cc(O)cc(O)c2)O[C@H](CO)[C@H]1O | –
Active | O=C(/C=C/c1ccc(O)cc1)O[C@H]1[C@H](Oc2cc(O)cc(O)c2)O[C@H](CO)[C@@H](O)[C@@H]1O | –
Active | O=C(/C=C\c1ccc(O)cc1)O[C@H]1[C@H](Oc2cc(O)cc(O)c2)O[C@H](CO)[C@@H](O)[C@@H]1O | –
